ChEMBL document CHEMBL1132538, “Potential multifunctional inhibitors of HIV-1 reverse transcriptase. Novel [AZT]-[TSAO-T] and [d4T]-[TSAO-T] heterodimers modified in the linker and in the dideoxynucleoside region” (J Med Chem, 1999)

Experiments:
CCRF-CEM [1] = assay: Cytostatic concentration against CEM cell; format: functional; conditions: Homo sapiens
CCRF-CEM [2] = assay: Inhibition of HIV-1 induced cytopathicity against CEM cell; format: functional, cell-based; conditions: Homo sapiens
Summary of the method: (§1)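 HIV-1 or HIV-2 at ~100 CCID50 per mL infecting CEM (4 × 10^5 cells/mL) or MT-4 (3 × 10^5 cells/mL) cells, mixed 1:1 with compound dilutions in microtiter wells. After 4 days, giant cell formation (CEM) or virus-induced cytopathicity (MT-4) scored microscopically.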

CCRF-CEM [3] = assay: Inhibition of HIV-2 induced cytopathicity against CEM cell; format: functional, cell-based; conditions: Homo sapiens
Summary of the method: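 CEM cells at 4 × 10^5 per mL infected with HIV-2 at ∼100 CCID50 per mL of cell suspension, then mixed 1:1 with serial compound dilutions. Giant cell formation scored microscopically after 4 days.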

MT4 [4] = assay: Inhibition of HIV-2 induced cytopathicity against MT-4 cell; format: functional, cell-based; conditions: Homo sapiens; summary of the method: as §1
MT4 [5] = assay: Cytostatic concentration against MT-4 cell; format: functional; conditions: Homo sapiens
MT4 [6] = assay: Inhibition of HIV-1 induced cytopathicity against MT-4 cell; format: functional, cell-based; conditions: Homo sapiens; summary of the method: as §1
MT-4 (human) = assay: Cytostatic concentration against MT-4 cell
CEM (human) = assay: Inhibition of HIV-2 induced cytopathicity against CEM cell

| Compound | CC50 (CCRF-CEM [1]) | EC50 (CCRF-CEM [2]) | EC50 (CCRF-CEM [3]) | EC50 (MT4 [4]) | CC50 (MT4 [5]) | EC50 (MT4 [6]) | CC50 (MT-4 (human)) | EC50 (CEM (human)) |
| --- | --- | --- | --- | --- | --- | --- | --- | --- |
| Cc1cn([C@@H]2CC(N=[N+]=[N-])[C@H](CO)O2)c(=O)n(CC#CCn2c(=O)c(C)cn([C@@H]3O[C@H](CO[Si](C)(C)C(C)(C)C)[C@@]4(OS(=O)(=O)C=C4N)[C@H]3O[Si](C)(C)C(C)(C)C)c2=O)c1=O (stereo partly specified) | > 250 µM | 0.23 µM | > 50 µM | > 250 µM | 106 µM | 1 µM | – | – |
| Cc1cn([C@@H]2O[C@H](CO[Si](C)(C)C(C)(C)C)C3(OS(=O)(=O)C=C3N)[C@H]2O[Si](C)(C)C(C)(C)C)c(=O)[nH]c1=O (stereo partly specified) | – | 0.05 µM | – | > 6 µM | – | – | 12 µM | > 6 µM |
| COC(=O)C(C)NP(=O)(OCC1OC(n2cc(C)c(=O)n(CCCBr)c2=O)CC1N=[N+]=[N-])Oc1ccccc1 (stereo unspecified) | 41 µM | > 50 µM | > 50 µM | > 50 µM | 44 µM | > 50 µM | – | – |
| COC(=O)C(C)NP(=O)(OC[C@H]1C=C[C@@H](n2cc(C)c(=O)n(CCCCCCn3c(=O)c(C)cn([C@@H]4O[C@H](CO[Si](C)(C)C(C)(C)C)[C@@]5(OS(=O)(=O)C=C5N)[C@H]4O[Si](C)(C)C(C)(C)C)c3=O)c2=O)O1)Oc1ccccc1 (stereo partly specified) | > 250 µM | 0.4 µM | > 50 µM | > 50 µM | 37 µM | 0.57 µM | – | – |
| COC(=O)C(C)NP(=O)(OC[C@@H]1O[C@H](n2cc(C)c(=O)n(CCCCCCn3c(=O)c(C)cn([C@@H]4O[C@H](CO[Si](C)(C)C(C)(C)C)[C@@]5(OS(=O)(=O)C=C5N)[C@H]4O[Si](C)(C)C(C)(C)C)c3=O)c2=O)C[C@H]1O)Oc1ccccc1 (stereo partly specified) | 104 µM | 0.25 µM | > 50 µM | > 50 µM | 25 µM | 0.93 µM | – | – |
| Cc1cn([C@@H]2O[C@H](CO[Si](C)(C)C(C)(C)C)[C@@]3(OS(=O)(=O)C=C3N)[C@H]2O[Si](C)(C)C(C)(C)C)c(=O)n(CC#Cc2cn([C@@H]3C[C@@H](N=[N+]=[N-])[C@H](CO)O3)c(=O)[nH]c2=O)c1=O | > 250 µM | 0.2 µM | – | > 10 µM | 31 µM | 0.33 µM | – | – |
| Cc1cn([C@@H]2C[C@@H](N=[N+]=[N-])[C@H](CO)O2)c(=O)n(C/C=C/Cn2c(=O)c(C)cn([C@@H]3O[C@H](CO[Si](C)(C)C(C)(C)C)[C@@]4(OS(=O)(=O)C=C4N)[C@H]3O[Si](C)(C)C(C)(C)C)c2=O)c1=O | > 250 µM | 0.34 µM | 57 µM | > 250 µM | > 250 µM | 0.7 µM | – | – |
| Cc1cn([C@@H]2O[C@H](CO[Si](C)(C)C(C)(C)C)[C@@]3(OS(=O)(=O)C=C3N)[C@H]2O[Si](C)(C)C(C)(C)C)c(=O)n(CC#Cc2cn([C@@H]3C[C@@H](O)[C@H](CO)O3)c(=O)[nH]c2=O)c1=O | 21 µM | 0.55 µM | > 10 µM | > 10 µM | 15 µM | 0.44 µM | – | – |
| COC(=O)C(C)NP(=O)(OC[C@@H]1O[C@H](n2cc(C)c(=O)n(CCCn3c(=O)c(C)cn([C@@H]4O[C@H](CO[Si](C)(C)C(C)(C)C)[C@@]5(OS(=O)(=O)C=C5N)[C@H]4O[Si](C)(C)C(C)(C)C)c3=O)c2=O)C[C@H]1N=[N+]=[N-])Oc1ccccc1 (stereo partly specified) | > 250 µM | 0.65 µM | > 250 µM | > 250 µM | > 250 µM | 3.2 µM | – | – |
| Cc1cn([C@@H]2O[C@H](CO[Si](C)(C)C(C)(C)C)[C@@]3(OS(=O)(=O)C=C3N)[C@H]2O[Si](C)(C)C(C)(C)C)c(=O)n(CCCn2c(=O)c(C)cn([C@H]3C[C@H](N=[N+]=[N-])[C@@H](CO)O3)c2=O)c1=O | > 100 µM | 0.09 µM | – | – | > 100 µM | 0.38 µM | – | – |
| Cc1cn([C@@H]2O[C@H](CO[Si](C)(C)C(C)(C)C)[C@@]3(OS(=O)(=O)C=C3N)[C@H]2O[Si](C)(C)C(C)(C)C)c(=O)n(CC#CC#CCn2c(=O)c(C)cn([C@H]3O[C@@H](CO[Si](C)(C)C(C)(C)C)[C@]4(OS(=O)(=O)C=C4N)[C@@H]3O[Si](C)(C)C(C)(C)C)c2=O)c1=O | > 250 µM | > 50 µM | > 250 µM | > 250 µM | 65 µM | > 50 µM | – | – |
| Cc1cn([C@@H]2C[C@@H](N=[N+]=[N-])[C@H](CO)O2)c(=O)n(CCOCCn2c(=O)c(C)cn([C@@H]3O[C@H](CO[Si](C)(C)C(C)(C)C)[C@@]4(OS(=O)(=O)C=C4N)[C@H]3O[Si](C)(C)C(C)(C)C)c2=O)c1=O | > 250 µM | 0.18 µM | > 50 µM | > 250 µM | > 250 µM | 0.31 µM | – | – |
| COC(=O)C(C)NP(=O)(OC[C@@H]1O[C@H](n2cc(C)c(=O)n(CCCn3c(=O)c(C)cn([C@@H]4O[C@H](CO[Si](C)(C)C(C)(C)C)[C@@]5(OS(=O)(=O)C=C5N)[C@H]4O[Si](C)(C)C(C)(C)C)c3=O)c2=O)C[C@H]1O)Oc1ccccc1 (stereo partly specified) | > 250 µM | 0.25 µM | > 50 µM | > 50 µM | 31 µM | 0.33 µM | – | – |
| COC(=O)C(C)NP(=O)(OCC1OC(n2cc(C)c(=O)n(CCCCCCBr)c2=O)CC1N=[N+]=[N-])Oc1ccccc1 (stereo unspecified) | 22 µM | > 10 µM | > 10 µM | > 10 µM | 22 µM | > 10 µM | – | – |
| COC(=O)C(C)NP(=O)(OC[C@@H]1O[C@H](n2cc(C)c(=O)n(CCCCCCn3c(=O)c(C)cn([C@@H]4O[C@H](CO[Si](C)(C)C(C)(C)C)[C@@]5(OS(=O)(=O)C=C5N)[C@H]4O[Si](C)(C)C(C)(C)C)c3=O)c2=O)C[C@H]1N=[N+]=[N-])Oc1ccccc1 (stereo partly specified) | > 250 µM | 1.7 µM | > 250 µM | > 250 µM | > 250 µM | – | – | – |
| COC(=O)C(C)NP(=O)(OC[C@H]1C=C[C@@H](n2cc(C)c(=O)n(CCCn3c(=O)c(C)cn([C@@H]4O[C@H](CO[Si](C)(C)C(C)(C)C)[C@@]5(OS(=O)(=O)C=C5N)[C@H]4O[Si](C)(C)C(C)(C)C)c3=O)c2=O)O1)Oc1ccccc1 (stereo partly specified) | 123 µM | 0.17 µM | 15 µM | 26 µM | 28 µM | 0.18 µM | – | – |
| Cc1cn([C@@H]2O[C@H](CO[Si](C)(C)C(C)(C)C)[C@@]3(OS(=O)(=O)C=C3N)[C@H]2O[Si](C)(C)C(C)(C)C)c(=O)n(CC#Cc2cn([C@@H]3C=C[C@H](CO)O3)c(=O)[nH]c2=O)c1=O | 21 µM | 0.11 µM | > 10 µM | > 10 µM | 8 µM | 0.18 µM | – | – |
